Data taken from ChEMBL document CHEMBL4382192, “Discovery of a potent dual ALK and EGFR T790M inhibitor” (Eur J Med Chem, 2017).

How the values were obtained:
[1] = target: Activin receptor type-1 (Homo sapiens) (UniProt Q04771); assay: Binding affinity to wild-type human ACVR1 (C188 to C509 residues) expressed in bacterial expression system assessed as residual binding level at 1 uM by Kinomescan method relative to control
[2] = target: Mitogen-activated protein kinase kinase kinase 20 (Homo sapiens) (UniProt Q9NYL2); assay: Binding affinity to wild-type human partial length ZAK (M1 to L331 residues) expressed in bacterial expression system assessed as residual binding level at 1 uM by Kinomescan method relative to control
[3] = target: Microtubule-associated serine/threonine-protein kinase 1 (Homo sapiens) (UniProt Q9Y2H9); assay: Binding affinity to wild-type human partial length MAST1 (S346 to V730 residues) expressed in mammalian expression system assessed as residual binding level at 1 uM by Kinomescan method relative to control
Chain of Microtubule-associated serine/threonine-protein kinase 1 (Homo sapiens) (Q9Y2H9 whole entry, looked up, the tested form may be a part): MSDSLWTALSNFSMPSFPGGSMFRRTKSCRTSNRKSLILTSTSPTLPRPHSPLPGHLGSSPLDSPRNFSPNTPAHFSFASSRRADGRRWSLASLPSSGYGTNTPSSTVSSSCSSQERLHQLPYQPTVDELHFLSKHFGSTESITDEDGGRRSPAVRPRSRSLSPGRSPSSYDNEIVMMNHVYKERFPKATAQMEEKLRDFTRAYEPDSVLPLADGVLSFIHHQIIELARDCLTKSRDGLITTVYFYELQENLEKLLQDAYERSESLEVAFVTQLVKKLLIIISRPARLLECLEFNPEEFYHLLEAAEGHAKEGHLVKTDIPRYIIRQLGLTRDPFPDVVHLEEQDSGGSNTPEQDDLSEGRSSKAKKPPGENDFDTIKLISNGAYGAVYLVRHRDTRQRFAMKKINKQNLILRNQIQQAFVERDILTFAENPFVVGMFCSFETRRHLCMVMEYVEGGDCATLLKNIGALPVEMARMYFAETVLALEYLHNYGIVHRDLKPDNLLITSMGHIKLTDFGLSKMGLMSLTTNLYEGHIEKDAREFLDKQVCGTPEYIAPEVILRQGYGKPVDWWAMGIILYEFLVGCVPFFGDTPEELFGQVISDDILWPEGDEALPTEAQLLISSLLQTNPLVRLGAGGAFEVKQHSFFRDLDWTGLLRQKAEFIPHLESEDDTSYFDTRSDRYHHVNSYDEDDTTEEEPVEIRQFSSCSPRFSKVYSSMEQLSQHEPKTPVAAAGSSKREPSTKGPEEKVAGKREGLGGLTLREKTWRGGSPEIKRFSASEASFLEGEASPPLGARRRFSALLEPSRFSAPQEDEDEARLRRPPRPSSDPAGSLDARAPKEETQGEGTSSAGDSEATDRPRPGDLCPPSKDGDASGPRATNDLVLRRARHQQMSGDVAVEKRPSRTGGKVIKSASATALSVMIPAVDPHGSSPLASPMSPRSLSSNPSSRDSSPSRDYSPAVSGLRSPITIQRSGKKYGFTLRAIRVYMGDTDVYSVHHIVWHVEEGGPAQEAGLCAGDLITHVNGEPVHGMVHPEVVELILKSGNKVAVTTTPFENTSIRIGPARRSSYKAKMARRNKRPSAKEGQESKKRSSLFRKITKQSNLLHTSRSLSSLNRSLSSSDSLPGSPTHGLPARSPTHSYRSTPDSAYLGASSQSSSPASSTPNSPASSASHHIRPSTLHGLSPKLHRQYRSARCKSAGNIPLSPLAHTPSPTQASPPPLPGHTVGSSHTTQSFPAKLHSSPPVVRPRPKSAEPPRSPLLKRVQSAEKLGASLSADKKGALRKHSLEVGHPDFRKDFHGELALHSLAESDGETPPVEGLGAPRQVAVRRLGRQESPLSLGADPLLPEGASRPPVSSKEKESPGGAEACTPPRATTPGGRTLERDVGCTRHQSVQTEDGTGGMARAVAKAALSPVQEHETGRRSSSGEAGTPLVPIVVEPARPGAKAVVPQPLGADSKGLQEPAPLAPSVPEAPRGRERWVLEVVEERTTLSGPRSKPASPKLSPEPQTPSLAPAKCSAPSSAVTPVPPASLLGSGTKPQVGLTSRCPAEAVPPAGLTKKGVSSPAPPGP

[4] = target: Tyrosine-protein kinase receptor Tie-1 (Homo sapiens) (UniProt P35590); assay: Binding affinity to wild-type human partial length TIE1 (T819 to A1138 residues) expressed in bacterial expression system assessed as residual binding level at 1 uM by Kinomescan method relative to control
[5] = target: Serine/threonine-protein kinase WNK4 (Homo sapiens) (UniProt Q96J92); assay: Binding affinity to wild-type human partial length WNK4 (A31 to D461 residues) expressed in mammalian expression system assessed as residual binding level at 1 uM by Kinomescan method relative to control
[6] = target: Cyclin-dependent kinase 11B (Homo sapiens) (UniProt P21127); assay: Binding affinity to wild-type human partial length CDC2L1 (P353 to G692 residues) expressed in bacterial expression system assessed as residual binding level at 1 uM by Kinomescan method relative to control
Chain of Cyclin-dependent kinase 11B (Homo sapiens) (P21127 whole entry, the tested form may be a part): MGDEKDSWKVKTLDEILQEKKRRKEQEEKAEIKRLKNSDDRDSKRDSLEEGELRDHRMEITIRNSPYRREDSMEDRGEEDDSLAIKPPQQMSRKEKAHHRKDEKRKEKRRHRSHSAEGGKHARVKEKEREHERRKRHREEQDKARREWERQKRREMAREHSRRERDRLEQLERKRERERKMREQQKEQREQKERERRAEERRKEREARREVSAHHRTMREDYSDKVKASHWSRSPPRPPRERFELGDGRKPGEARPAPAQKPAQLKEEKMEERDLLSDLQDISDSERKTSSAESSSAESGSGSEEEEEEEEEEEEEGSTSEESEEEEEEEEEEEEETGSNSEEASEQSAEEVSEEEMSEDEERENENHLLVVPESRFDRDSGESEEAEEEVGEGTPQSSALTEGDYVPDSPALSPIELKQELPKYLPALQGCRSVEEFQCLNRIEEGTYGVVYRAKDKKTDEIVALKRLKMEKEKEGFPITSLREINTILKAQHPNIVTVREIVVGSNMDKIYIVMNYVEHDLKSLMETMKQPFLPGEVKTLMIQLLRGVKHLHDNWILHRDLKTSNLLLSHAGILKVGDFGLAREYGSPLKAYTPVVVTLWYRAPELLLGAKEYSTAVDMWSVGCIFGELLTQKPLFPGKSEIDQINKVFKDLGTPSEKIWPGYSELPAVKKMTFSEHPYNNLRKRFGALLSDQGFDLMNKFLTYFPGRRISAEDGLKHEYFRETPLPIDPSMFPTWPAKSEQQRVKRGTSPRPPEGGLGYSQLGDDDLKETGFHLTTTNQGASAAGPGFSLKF

[7] = tested on: ALK tyrosine kinase receptor (Homo sapiens), Q9UM73 [L1196M]; assay: Binding affinity to wild-type human partial length ALK L1196M mutant (I1088 to E1409 residues) expressed in mammalian expression system assessed as residual binding level at 1 uM by Kinomescan method relative to control
[8] = target: NUAK family SNF1-like kinase 2 (Homo sapiens) (UniProt Q9H093); assay: Binding affinity to wild-type human partial length SNARK (P22 to A333 residues) expressed in mammalian expression system assessed as residual binding level at 1 uM by Kinomescan method relative to control
[9] = target: LIM domain kinase 2 (Homo sapiens) (UniProt P53671); assay: Binding affinity to wild-type human full length LIMK2 (M1 to P638 residues) expressed in bacterial expression system assessed as residual binding level at 1 uM by Kinomescan method relative to control
Chain of LIM domain kinase 2 (Homo sapiens) (P53671 whole entry, looked up, the tested form may be a part): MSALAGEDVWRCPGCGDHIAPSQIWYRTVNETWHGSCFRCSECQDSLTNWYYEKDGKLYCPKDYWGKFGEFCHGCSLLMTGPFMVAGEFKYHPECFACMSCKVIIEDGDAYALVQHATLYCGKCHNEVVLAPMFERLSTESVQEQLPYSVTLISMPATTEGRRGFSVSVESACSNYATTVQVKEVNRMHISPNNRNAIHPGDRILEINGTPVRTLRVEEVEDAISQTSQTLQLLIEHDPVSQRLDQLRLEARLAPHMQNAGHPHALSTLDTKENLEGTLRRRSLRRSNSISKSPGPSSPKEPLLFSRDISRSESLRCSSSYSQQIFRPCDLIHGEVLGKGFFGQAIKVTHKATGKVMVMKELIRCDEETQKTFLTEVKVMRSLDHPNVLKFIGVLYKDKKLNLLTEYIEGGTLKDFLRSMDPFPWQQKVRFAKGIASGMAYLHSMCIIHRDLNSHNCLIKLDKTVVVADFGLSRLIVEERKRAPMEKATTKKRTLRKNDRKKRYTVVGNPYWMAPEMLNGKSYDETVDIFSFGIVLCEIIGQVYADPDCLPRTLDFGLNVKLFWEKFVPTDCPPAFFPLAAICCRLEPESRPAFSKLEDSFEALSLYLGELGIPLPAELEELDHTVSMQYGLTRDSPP
Outline: (§1)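 Single-point kinome-wide KINOMEscan binding panel, test compound at 1 μM, run by the provider's standard protocol.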

[10] = target: Serine/threonine-protein kinase RIO3 (Homo sapiens) (UniProt O14730); assay: Binding affinity to wild-type human full length RIOK3 (M1 to E519 residues) expressed in bacterial expression system assessed as residual binding level at 1 uM by Kinomescan method relative to control; outline: as §1
[11] = target: Cyclin-dependent kinase 5 (Homo sapiens) (UniProt Q00535); assay: Binding affinity to wild-type human full length CDK5 (M1 to P292 residues) expressed in bacterial expression system assessed as residual binding level at 1 uM by Kinomescan method relative to control
[12] = target: Cyclin-dependent kinase 3 (Homo sapiens) (UniProt Q00526); assay: Binding affinity to wild-type human full length CDK3 (M1 to H305 residues) expressed in bacterial expression system assessed as residual binding level at 1 uM by Kinomescan method relative to control
Chain of Cyclin-dependent kinase 3 (Homo sapiens) (Q00526 whole entry, looked up, the tested form may be a part): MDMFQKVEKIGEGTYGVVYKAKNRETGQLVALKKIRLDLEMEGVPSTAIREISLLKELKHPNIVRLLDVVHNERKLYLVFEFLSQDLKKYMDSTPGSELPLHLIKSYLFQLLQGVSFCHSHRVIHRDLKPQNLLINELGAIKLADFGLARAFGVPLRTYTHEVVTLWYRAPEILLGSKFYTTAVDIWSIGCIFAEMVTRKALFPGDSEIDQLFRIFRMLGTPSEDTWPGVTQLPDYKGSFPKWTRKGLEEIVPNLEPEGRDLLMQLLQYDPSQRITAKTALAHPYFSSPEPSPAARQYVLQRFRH

[13] = tested on: Mast/stem cell growth factor receptor Kit (Homo sapiens), P10721 [L576P]; assay: Binding affinity to human partial length KIT L576P mutant (Y545 to D952 residues) expressed in bacterial expression system assessed as residual binding level at 1 uM by Kinomescan method relative to control
Outline: (§2)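 Kinome-wide selectivity panel run by the KINOMEscan method, with the test compound at a single concentration of 1 μM. Wild-type and mutant kinases were profiled in the same screen.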

[14] = target: Mitogen-activated protein kinase 1 (Homo sapiens) (UniProt P28482); assay: Binding affinity to wild-type human full length ERK2 (M1 to S360 residues) expressed in bacterial expression system assessed as residual binding level at 1 uM by Kinomescan method relative to control; outline: as §1
Chain of Mitogen-activated protein kinase 1 (Homo sapiens) (P28482 whole entry, the tested form may be a part): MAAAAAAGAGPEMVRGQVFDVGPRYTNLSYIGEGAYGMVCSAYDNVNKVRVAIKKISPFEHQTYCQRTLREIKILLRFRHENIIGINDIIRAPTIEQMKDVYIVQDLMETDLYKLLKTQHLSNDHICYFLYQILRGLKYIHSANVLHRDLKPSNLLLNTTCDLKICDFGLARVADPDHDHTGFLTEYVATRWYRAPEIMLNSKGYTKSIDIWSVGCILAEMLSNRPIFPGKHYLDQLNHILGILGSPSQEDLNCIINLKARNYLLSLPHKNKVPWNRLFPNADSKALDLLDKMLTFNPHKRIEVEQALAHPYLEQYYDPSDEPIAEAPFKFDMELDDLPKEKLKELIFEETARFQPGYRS

[15] = target: Myosin light chain kinase 2, skeletal/cardiac muscle (Homo sapiens) (UniProt Q9H1R3); assay: Binding affinity to wild-type human partial length MYLK2 (D258 to K570 residues) expressed in bacterial expression system assessed as residual binding level at 1 uM by Kinomescan method relative to control
[16] = target: 5'-AMP-activated protein kinase catalytic subunit alpha-1 (Homo sapiens) (UniProt Q13131); assay: Binding affinity to wild-type human partial length AMPK alpha1 (M1 to E306 residues) expressed in bacterial expression system assessed as residual binding level at 1 uM by Kinomescan method relative to control
[17] = target: Receptor-type tyrosine-protein kinase FLT3 (Homo sapiens) (UniProt P36888); assay: Binding affinity to wild-type human partial length FLT3 (V592 to Y969 residues) expressed in bacterial expression system assessed as residual binding level at 1 uM by Kinomescan method relative to control
Chain of Receptor-type tyrosine-protein kinase FLT3 (Homo sapiens) (P36888 whole entry, the tested form may be a part): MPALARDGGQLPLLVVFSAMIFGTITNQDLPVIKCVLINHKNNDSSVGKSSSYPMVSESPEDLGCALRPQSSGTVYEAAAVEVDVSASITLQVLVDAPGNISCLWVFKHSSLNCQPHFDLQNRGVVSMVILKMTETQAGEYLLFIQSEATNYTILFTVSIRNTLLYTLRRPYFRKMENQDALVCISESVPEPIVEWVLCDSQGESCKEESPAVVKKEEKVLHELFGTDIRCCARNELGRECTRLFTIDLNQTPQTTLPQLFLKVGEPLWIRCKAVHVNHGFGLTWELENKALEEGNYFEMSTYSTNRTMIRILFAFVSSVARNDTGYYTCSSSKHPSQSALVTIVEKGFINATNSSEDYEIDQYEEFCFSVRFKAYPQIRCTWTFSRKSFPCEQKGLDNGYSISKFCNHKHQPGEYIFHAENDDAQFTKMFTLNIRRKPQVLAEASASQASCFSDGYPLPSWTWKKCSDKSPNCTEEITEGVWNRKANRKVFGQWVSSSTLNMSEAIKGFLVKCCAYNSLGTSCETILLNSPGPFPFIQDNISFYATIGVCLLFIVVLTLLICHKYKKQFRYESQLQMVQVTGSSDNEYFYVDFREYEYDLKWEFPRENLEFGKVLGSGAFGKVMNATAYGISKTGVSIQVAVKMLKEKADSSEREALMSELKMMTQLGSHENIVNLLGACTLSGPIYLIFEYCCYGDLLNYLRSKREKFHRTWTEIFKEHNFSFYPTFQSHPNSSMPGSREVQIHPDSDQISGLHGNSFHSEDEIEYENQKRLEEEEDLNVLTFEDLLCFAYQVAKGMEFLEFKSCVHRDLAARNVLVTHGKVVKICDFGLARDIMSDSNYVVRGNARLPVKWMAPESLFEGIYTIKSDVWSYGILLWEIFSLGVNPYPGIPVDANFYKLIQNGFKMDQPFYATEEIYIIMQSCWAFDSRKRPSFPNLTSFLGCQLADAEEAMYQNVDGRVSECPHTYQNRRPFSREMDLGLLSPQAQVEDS

[18] = tested on: Mast/stem cell growth factor receptor Kit (Homo sapiens), P10721 [V559D,T670I]; assay: Binding affinity to human partial length KIT V559D/T670I double mutant (Y545 to D952 residues) expressed in bacterial expression system assessed as residual binding level at 1 uM by Kinomescan method relative to control; outline: as §2
[19] = target: 1-phosphatidylinositol 3-phosphate 5-kinase (Homo sapiens) (UniProt Q9Y2I7); assay: Binding affinity to wild-type human partial length PIKFYVE (F1512 to C2098 residues) expressed in mammalian expression system assessed as residual binding level at 1 uM by Kinomescan method relative to control
[20] = Clearance in mouse at 2 mg/kg, iv; assay type: ADME, organism-based; conditions: in vivo
[21] = target: Mitogen-activated protein kinase 9 (Homo sapiens) (UniProt P45984); assay: Binding affinity to wild-type human full length JNK2 (M1 to Q382 residues) expressed in mammalian expression system assessed as residual binding level at 1 uM by Kinomescan method relative to control; outline: as §1
[22] = tested on: Tyrosine-protein kinase ABL1 (Homo sapiens), P00519 [H396P]; assay: Binding affinity to human non-phosphorylated ABL1 H396P mutant (S229 to K512 residues) expressed in mammalian expression system assessed as residual binding level at 1 uM by Kinomescan method relative to control; outline: as §2
[23] = target: Death-associated protein kinase 2 (Homo sapiens) (UniProt Q9UIK4); assay: Binding affinity to wild-type human full length DAPK2 (M1 to S370 residues) expressed in bacterial expression system assessed as residual binding level at 1 uM by Kinomescan method relative to control
Chain of Death-associated protein kinase 2 (Homo sapiens) (Q9UIK4 whole entry, looked up, the tested form may be a part): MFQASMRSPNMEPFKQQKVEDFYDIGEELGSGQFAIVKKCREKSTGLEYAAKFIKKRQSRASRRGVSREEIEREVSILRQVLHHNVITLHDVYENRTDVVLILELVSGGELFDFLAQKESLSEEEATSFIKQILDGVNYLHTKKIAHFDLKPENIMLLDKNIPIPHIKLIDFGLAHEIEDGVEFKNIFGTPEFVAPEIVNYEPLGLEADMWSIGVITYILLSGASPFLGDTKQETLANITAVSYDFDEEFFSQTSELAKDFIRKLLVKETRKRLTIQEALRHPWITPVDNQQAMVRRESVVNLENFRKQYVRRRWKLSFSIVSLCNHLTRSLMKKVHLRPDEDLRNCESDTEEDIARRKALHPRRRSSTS

[24] = target: Membrane-associated tyrosine- and threonine-specific cdc2-inhibitory kinase (Homo sapiens) (UniProt Q99640); assay: Binding affinity to wild-type human partial length PKMYT1 (A88 to G366 residues) expressed in bacterial expression system assessed as residual binding level at 1 uM by Kinomescan method relative to control

With `C=CC(=O)Nc1cc(Nc2ncc(Cl)c(Nc3ccccc3S(=O)(=O)C(C)C)n2)c(OC)cc1N(C)CCN(C)C` the Activity [1] was 9%, the Activity [2] was 86% and the Activity [3] was 3.2%. For the same compound, the Activity [4] was 8.8%, the Activity [5] was 94% and the Activity [6] was 75%. It also gave an Activity [7] of 0%, an Activity [8] of 1.2% and an Activity [9] of 73%. For the same compound, the Activity [10] was 93%, the Activity [11] was 85% and the Activity [12] was 94%. The Activity [13] was 9.1%, the Activity [14] was 68% and the Activity [15] was 77%. For the same compound, the Activity [16] was 16%, the Activity [17] was 3.1% and the Activity [18] was 60%. For the same compound, the Activity [19] was 100%, the clearance [20] was 29 mL/min/kg and the Activity [21] was 68%. The Activity [22] was 2.3%, the Activity [23] was 47% and the Activity [24] was 80%.
